FN deposit inh = fibronectin deposition inhibition | AH1F fibroblasts, Alexa488-fibronectin deposition fluorescence, overnight | 350,000 compounds, 0.086% hits | AID 743247 | inhibition, % at 12.6 µM;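 active = mean inhibition across replicates of 30% or more, regardless of how many single replicates reach that level; inconclusive = mean under 30% yet at least half of replicates reach 30%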;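 note: positive control wells lacked labelled fibronectin entirely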
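Assay system: AH1F fibroblasts assembling fluorescent fibronectin matrix; Amount: 10000 AH1F cells per well; Buffer or medium: DMEM, 2% serum; Probe or stimulus: Alexa488-fibronectin, 24 nM final in well; Doses: single compound dose, delivered by pin transfer; Incubation: 1 h adhesion, overnight exposure; Measured by: fluorescence 485/525 nm; Read-out: fibronectin deposition inhibition.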
ERp5 inh = inhibitors of human ERp5; inhibition, % at 9.99 µM; 350,000 compounds, 0.05% hits; AID 651711; ERp5 insulin aggregation, absorbance 650 nm, 90 min; Q15084;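 active = mean replicate inhibition above about 25%, with every replicate also reaching it, limit read from the data, passing the limit was not always enough; inconclusive = only one of those two criteria met; inactive = neither criterion met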
S100A4 MyoIIA = S100A4-myosin IIA interaction inhibition; 360,000 compounds, 0.14% hits; P26447; AID 652163; inhibition, % at 10.7 µM; S100A4/TAMRA-MyoIIA peptide fluorescence polarization;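 active = mean inhibition of at least 70% across replicates, with every replicate also reaching that level; inconclusive = mean inhibition reaches 70% but some replicates fall short; inactive = mean inhibition below 70%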
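Material: S100A4 monomer protein / Buffer or medium: 50 mM HEPES pH 7.2, 10 mM CaCl2, 100 mM KCl / Times: 5 min incubation before reading / Benchmarks: neutral control DMSO, positive control TFP / Reagent: labelled myosin peptide probe, 5 nM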
RAD54 inh = inhibitors of human RAD54 branch migration | RAD54 Holliday junction branch migration, FAM/BHQ fluorescence | AID 602329 | 360,000 compounds, 0.14% hits | Q92698 | inhibition, % at 10.4 µM;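 active = mean normalized replicate activity at least 40 and at least half of replicates scoring 40 or more; inconclusive = only one of the two criteria met; inactive = mean below 40 and under half of replicates reaching 40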;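 note: 0% = median of neutral control wells and 100% = median of positive control wells; inhibitors cause a drop in the FAM fluorescence signal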
Target sequence (Q92698 whole entry, looked up): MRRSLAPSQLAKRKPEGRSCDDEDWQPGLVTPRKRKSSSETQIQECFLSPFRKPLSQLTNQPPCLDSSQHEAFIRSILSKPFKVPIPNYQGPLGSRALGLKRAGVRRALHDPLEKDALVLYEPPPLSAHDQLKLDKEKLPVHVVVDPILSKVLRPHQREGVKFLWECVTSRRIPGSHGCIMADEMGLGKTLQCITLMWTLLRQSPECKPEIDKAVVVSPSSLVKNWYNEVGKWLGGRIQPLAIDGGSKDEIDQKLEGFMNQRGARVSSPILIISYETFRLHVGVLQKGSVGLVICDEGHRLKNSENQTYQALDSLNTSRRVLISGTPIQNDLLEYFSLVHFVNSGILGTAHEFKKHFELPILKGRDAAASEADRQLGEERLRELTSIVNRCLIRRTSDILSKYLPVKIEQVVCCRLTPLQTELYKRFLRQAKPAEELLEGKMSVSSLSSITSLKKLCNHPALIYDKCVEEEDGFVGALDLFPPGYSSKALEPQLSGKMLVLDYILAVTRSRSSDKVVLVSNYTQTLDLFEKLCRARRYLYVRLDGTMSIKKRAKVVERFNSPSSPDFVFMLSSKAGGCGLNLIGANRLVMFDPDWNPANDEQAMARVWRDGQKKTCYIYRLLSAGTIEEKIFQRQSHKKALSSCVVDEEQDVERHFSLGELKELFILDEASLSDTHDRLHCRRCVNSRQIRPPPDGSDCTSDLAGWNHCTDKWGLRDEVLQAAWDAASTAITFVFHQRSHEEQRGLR
PDI turbidity = inhibitors of human protein disulfide isomerase; 350,000 compounds, 0.052% hits; AID 588391; PDI insulin aggregation turbidity, A650, 90 min; inhibition, % at 10 µM;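 active = mean inhibition across replicates of 30% or more, whatever share of single replicates reach that level; inconclusive = mean inhibition below 30% while every single replicate reaches 30%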
PglD DTNB = PglD (C. jejuni) enzyme inhibition | purified PglD enzyme, DTNB colorimetric CoA detection | inhibition, % at 12.5 µM | 360,000 compounds, 0.098% hits; in the data active = inhibition above about 16%, passing the limit was not always enough; inconclusive = no clear call, values can overlap the other calls
Rad54 DNA ctr = binds DNA, flagging false Rad54 inhibitor hits. shares compounds with RAD54 inh. Acridine orange-DNA displacement, fluorescence polarization, 20 min. AC50, µM (top dose mostly 35 µM), without a hit: at the highest dose activity change, negative = DNA binding. 460 compounds, 8% hits;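 active = signal drop giving an AC50 within twice the top valid tested concentration of each sample, actives reach about 35 µM in these data; inactive = activity opposite to expected, plus the rest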;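 note: polarization loss reports compound binding to salmon sperm DNA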
* marks the source's active call; other numbers are inactive results; ? = inconclusive; nt = no result given. The list is not random: actives were taken first. Their share in the collection is about 0.44%.

SMILES	FN deposit inh	ERp5 inh	S100A4 MyoIIA	RAD54 inh	PDI turbidity	PglD DTNB	Rad54 DNA ctr
COc1ccc(C#Cc2ccc3c(c2)[C@H]2[C@H](CCN2Cc2ccncc2)[C@H](CO)N3)cc1	-74.4	-4.1	-1.0	nt	nt	nt	nt
CCOC(=O)c1cnc2c(CC)cccc2c1NCCCN1CCOCC1	2.2	-0.8	5.8	?	1.6	-1.6	9.9%
O=C(Nc1cccc([N+](=O)[O-])c1)c1cc(S(=O)(=O)N2CCOCC2)cs1	6.5	0.7	-0.3	57.2*	2.0	0.3	-9.4%
COc1cccc2sc3cc(NCCCN4CCOCC4)ccc3c(=O)c12	-4.2	0.5	-2.6	78.2*	-1.8	2.9	3.2%
CCN1CCCC1CNC(=O)c1ccc2c(c1)NC(=O)/C(=C\c1ccc(OC)c(OC)c1)S2 (stereo unspecified)	17.4	-1.6	-6.8	68.9*	4.7	-3.4	-3.5%
O=C1C=C(N2CCOCC2)c2ccccc2C1=O	2.2	21.0	-7.9	9.6	1.9	1.5	nt
CN1CCN(c2nc(-c3cccc([N+](=O)[O-])c3)nc3ccccc23)CC1	14.1	0.6	-8.2	74.6*	-26.0	1.6	-21.8%
COC(=O)c1c(NC(=O)c2ccc([N+](=O)[O-])o2)sc2c1CCN(C(C)C)C2	1.0	1.9	0.4	68.0*	-3.7	-0.4	8.9%
CCC[C@@H](CN1CCC[C@H]1CN1C(N)=NC[C@H]1C(C)C)N1C[C@@H]([C@H](C)CC)N(CCCC2CCCC2)C1=N	-4.2	12.6	-3.1	13.8	13.2	2.0	nt
C[C@H](CO)N1C[C@H](C)[C@H](CN(C)C(=O)Nc2ccccc2)Oc2cc(C#C[C@@H](C)O)ccc2S1(=O)=O	-8.4	-2.0	-4.8	5.1	nt	0.4	nt
CCN(C[C@@H]1[C@@H](c2ccccc2)[C@H](CO)N1C(C)=O)C(=O)c1ccccn1	-15.6	-2.1	11.0	0.8	nt	2.0	nt
C[C@H]1CN([C@@H](C)CO)C(=O)c2cc(-c3cccc(C#N)c3)cnc2O[C@H]1CN(C)C(=O)c1cnccn1	3.2	-2.4	0.2	-2.2	nt	-2.1	nt
O=C(Nc1ccccc1)c1cc(S(=O)(=O)N2CCOCC2)cs1	nt	nt	nt	?	-2.5	-2.0	-3.3%
CN1c2ccc(C3=CCCCC3)cc2[C@@H]2[C@@H](CCN2C(=O)C2CC2)[C@@H]1CO	8.1	8.9	2.3	nt	nt	nt	nt
C[C@@H]1CN([C@@H](C)CO)C(=O)Cc2cc(NC(=O)c3ccncc3)ccc2O[C@@H]1CN(C)S(=O)(=O)c1cn(C)cn1	nt	1.7	2.4	nt	nt	nt	nt
CC(=O)N1CC2(C1)[C@@H](c1ccccc1)[C@@H](CO)N2CC1CCOCC1	nt	2.5	2.3	nt	nt	nt	nt
CC(C)c1ccc(/C=N/Nc2cc(N3CCOCC3)nc(N3CCOCC3)n2)cc1	6.9	nt	nt	-1.5	0.6	0.1	nt
CN1CCCC1CCNc1ccc2c(=O)c3ccccc3oc2c1 (stereo unspecified)	13.9	-3.5	-0.1	92.1*	-2.3	0.3	-13.3%
Cc1ccc(-c2nc(N3CCN(C)CC3)c3ccccc3n2)cc1	5.6	-0.8	-10.1	57.2*	1.1	6.2	-14.9%
O=C(CCc1nc2ccccc2s1)N1CCN(S(=O)(=O)c2cccs2)CC1	0.1	nt	nt	-4.2	-0.2	-1.7	nt
CC(C)C[C@H]1CNC(=O)C(=O)N1C[C@@H]1CCCN1C[C@H](CC(C)C)N1C[C@H](Cc2ccccc2)N(CCc2ccccc2)C(=O)C1=O	-5.6	-4.8	2.3	nt	nt	nt	nt
CN1CCC[C@H]1CCNc1ccc2c(=O)c3ccccc3n(C)c2c1	nt	0.8	-1.2	89.9*	2.7	0.3	-10.3%
O=C(O)[C@H]1Cc2ccccc2CN1S(=O)(=O)c1ccc(F)cc1	-9.7	-6.1	-2.2	1.1	-2.9	2.7	nt
CCOC(=O)c1cnc2c(Cl)cccc2c1NCCCN1CCOCC1	-0.9	-2.4	-1.1	?	9.7	-0.1	-21.6%
CN(C)C(=O)C[C@@H]1CC[C@@H]2[C@H](COC[C@H](O)CN2S(=O)(=O)c2ccccc2)O1	1.4	0.1	1.6	5.6	nt	-2.0	nt
O=C(Nc1cccc(Br)c1)c1cc(S(=O)(=O)N2CCOCC2)cs1	3.7	3.5	2.7	52.0*	1.9	-0.9	5.4%
